From ChEMBL document CHEMBL5338733, “Heterobifunctional Ligase Recruiters Enable pan-Degradation of Inhibitor of Apoptosis Proteins” (J Med Chem, 2023)
Blank lines part the entries; values can stand above or below the molecule they belong to. Active and inactive are the calls of the source. The rule behind the calls is not given here.

Experiments:
[1] = target: Baculoviral IAP repeat-containing protein 2 (Homo sapiens) (UniProt Q13490); test: Induction of cIAP1 degradation in human VHL knock-out HG-3 cells at 1 uM incubated for 16 hrs by western blot analysis; format: cell-based
Chain of Baculoviral IAP repeat-containing protein 2 (Homo sapiens) (Q13490 whole entry): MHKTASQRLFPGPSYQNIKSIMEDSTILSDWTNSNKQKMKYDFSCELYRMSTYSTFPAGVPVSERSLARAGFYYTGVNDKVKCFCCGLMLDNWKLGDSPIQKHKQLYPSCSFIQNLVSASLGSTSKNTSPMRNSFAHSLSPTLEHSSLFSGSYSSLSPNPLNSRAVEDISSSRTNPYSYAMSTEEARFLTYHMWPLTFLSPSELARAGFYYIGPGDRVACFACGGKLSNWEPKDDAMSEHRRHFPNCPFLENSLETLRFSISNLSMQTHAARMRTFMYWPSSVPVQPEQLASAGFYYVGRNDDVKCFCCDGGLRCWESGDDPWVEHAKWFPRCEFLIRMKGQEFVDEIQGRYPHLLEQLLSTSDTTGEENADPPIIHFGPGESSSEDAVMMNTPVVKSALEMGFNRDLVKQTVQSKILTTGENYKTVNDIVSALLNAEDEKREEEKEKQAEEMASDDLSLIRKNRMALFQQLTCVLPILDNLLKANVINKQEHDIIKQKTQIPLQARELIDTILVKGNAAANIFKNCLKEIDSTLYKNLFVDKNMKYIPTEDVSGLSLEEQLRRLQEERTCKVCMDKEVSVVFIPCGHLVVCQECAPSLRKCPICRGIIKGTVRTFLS
Outline: (§1)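 HG3 cells expressing Cas9 (lentiviral, blasticidin-selected) transduced with sgRNA against VHL or control luciferase (≥95% tomato-positive by FACS at 48 h); treated 1 μM for 16 h; lysed, SDS-PAGE, PVDF immunoblot with ECL detection, bands quantified by densitometry.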

[2] = target: T1, von Hippel-Lindau disease tumor suppressor/E3 ubiquitin-protein ligase XIAP (Homo sapiens) (UniProt P98170+P40337); test: PROTAC activity at VHL/IAP in human HG-3 cells harboring wild type VHL assessed as induction of XIAP degradation at 1 uM incubated for 16 hrs by western blot analysis; format: cell-based; outline: as §1
T1 sequence (P40337 whole entry, looked up): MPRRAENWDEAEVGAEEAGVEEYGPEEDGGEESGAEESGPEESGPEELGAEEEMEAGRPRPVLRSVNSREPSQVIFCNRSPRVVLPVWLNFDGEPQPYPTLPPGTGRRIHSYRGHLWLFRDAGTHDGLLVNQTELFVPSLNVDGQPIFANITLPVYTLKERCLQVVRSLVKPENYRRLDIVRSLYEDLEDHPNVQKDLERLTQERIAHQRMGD
T1 sequence (P98170 whole entry, looked up): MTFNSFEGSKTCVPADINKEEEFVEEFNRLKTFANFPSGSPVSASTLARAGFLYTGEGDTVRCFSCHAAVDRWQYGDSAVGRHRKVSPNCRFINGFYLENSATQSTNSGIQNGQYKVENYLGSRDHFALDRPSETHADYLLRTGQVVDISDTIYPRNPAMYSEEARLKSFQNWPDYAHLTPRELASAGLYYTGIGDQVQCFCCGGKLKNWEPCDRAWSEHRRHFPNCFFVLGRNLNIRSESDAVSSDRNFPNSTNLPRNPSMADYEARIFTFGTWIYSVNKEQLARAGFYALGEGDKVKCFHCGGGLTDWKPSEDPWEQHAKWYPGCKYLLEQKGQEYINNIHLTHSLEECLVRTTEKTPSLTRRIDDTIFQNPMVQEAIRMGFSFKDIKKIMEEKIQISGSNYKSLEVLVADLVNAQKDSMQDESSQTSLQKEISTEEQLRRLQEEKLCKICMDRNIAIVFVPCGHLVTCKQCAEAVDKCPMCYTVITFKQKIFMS

[3] = target: T2, von Hippel-Lindau disease tumor suppressor/Baculoviral IAP repeat-containing protein 2 (Homo sapiens) (UniProt Q13490+P40337); test: PROTAC activity at VHL/IAP in human HG-3 cells harboring wild type VHL assessed as induction of cIAP1 degradation at 1 uM incubated for 16 hrs by western blot analysis; format: cell-based; outline: as §1
T2 sequence (P40337 whole entry, looked up): as the sequence (P40337 whole entry, looked up) above
T2 sequence (Q13490 whole entry, looked up): as the sequence (Q13490 whole entry) above

[4] = target: Protein cereblon/Zinc finger protein Aiolos (Homo sapiens) (UniProt Q96SW2+Q9UKT9); test: PROTAC activity at CRBN/IKZF3 in human MM1.S cells assessed as induction of IKZF3 degradation at 1 uM incubated for 16 hrs by western blot analysis; format: cell-based
Chain of Protein cereblon/Zinc finger protein Aiolos (Homo sapiens) (Q96SW2 whole entry, looked up): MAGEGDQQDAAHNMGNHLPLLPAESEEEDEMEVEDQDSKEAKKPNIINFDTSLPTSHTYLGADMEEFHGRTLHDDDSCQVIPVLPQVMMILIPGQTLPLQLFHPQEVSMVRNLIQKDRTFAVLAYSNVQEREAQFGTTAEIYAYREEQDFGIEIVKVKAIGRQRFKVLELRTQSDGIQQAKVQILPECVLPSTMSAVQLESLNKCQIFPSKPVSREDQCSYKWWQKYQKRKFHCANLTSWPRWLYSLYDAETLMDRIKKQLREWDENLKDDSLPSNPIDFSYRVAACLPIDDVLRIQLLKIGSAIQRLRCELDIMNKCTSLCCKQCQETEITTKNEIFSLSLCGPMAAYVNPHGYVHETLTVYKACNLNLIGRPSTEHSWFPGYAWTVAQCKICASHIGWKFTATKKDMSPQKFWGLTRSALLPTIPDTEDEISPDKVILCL
Chain of Protein cereblon/Zinc finger protein Aiolos (Homo sapiens) (Q9UKT9 whole entry, looked up): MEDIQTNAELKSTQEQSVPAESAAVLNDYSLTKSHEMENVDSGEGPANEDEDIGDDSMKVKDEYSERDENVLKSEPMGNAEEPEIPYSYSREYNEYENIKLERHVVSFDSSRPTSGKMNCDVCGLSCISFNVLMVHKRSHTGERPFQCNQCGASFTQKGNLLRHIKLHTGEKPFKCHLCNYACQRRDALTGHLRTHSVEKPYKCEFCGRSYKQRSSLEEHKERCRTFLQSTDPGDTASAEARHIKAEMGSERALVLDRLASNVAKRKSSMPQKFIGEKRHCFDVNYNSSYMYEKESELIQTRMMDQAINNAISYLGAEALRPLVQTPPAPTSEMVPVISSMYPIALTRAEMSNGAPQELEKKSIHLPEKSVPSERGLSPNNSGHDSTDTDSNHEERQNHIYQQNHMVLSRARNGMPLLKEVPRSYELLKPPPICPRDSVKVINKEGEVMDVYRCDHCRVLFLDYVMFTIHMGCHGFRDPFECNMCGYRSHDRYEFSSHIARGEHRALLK
Outline: (§2)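 MM.1S cells treated 16 h at the stated concentration. Lysed, run on SDS-PAGE and transferred to PVDF. Probed with primary antibodies overnight at 4 °C, then HRP secondaries, with ECL detection. Band densitometry normalized to loading control and to DMSO-treated cells. Averages of at least three independent experiments.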

[5] = target: T3, Protein cereblon/E3 ubiquitin-protein ligase XIAP (Homo sapiens) (UniProt P98170+Q96SW2); test: PROTAC activity at CRBN/IAP in human MM1.S cells assessed as induction of XIAP degradation at 1 uM incubated for 16 hrs by western blot analysis; format: cell-based; outline: as §2
T3 sequence (P98170 whole entry, looked up): as the sequence (P98170 whole entry, looked up) above
T3 sequence (Q96SW2 whole entry, looked up): as the sequence (Q96SW2 whole entry, looked up) above

[6] = target: T4, von Hippel-Lindau disease tumor suppressor/IAP (Homo sapiens) (UniProt P98170+Q13489+Q13490+P40337); test: PROTAC activity at VHL/IAP in human MM1.S cells assessed as induction of VHL30 degradation by measuring remaining protein level at 0.1 uM incubated for 16 hrs by western blot analysis; format: cell-based; outline: as §2
T4 sequence (P40337 whole entry, looked up): as the sequence (P40337 whole entry, looked up) above
T4 sequence (P98170 whole entry, looked up): as the sequence (P98170 whole entry, looked up) above
T4 sequence (Q13489 whole entry, looked up): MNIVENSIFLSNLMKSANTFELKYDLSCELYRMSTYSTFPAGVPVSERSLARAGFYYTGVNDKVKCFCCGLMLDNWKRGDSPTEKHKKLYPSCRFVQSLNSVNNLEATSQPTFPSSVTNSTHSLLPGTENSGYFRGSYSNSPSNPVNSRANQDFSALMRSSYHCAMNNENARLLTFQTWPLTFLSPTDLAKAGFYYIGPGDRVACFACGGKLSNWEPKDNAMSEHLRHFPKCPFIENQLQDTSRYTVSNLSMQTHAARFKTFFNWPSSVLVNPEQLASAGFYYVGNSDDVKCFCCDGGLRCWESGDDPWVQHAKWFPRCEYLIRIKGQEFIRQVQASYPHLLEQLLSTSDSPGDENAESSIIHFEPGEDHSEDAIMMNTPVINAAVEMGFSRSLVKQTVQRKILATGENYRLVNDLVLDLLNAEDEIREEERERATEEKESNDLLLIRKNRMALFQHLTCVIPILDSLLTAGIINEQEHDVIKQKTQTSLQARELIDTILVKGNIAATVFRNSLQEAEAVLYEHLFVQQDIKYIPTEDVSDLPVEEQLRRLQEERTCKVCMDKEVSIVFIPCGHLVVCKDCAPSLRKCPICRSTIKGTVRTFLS
T4 sequence (Q13490 whole entry, looked up): as the sequence (Q13490 whole entry) above

[7] = target: T1, von Hippel-Lindau disease tumor suppressor/E3 ubiquitin-protein ligase XIAP (Homo sapiens); test: PROTAC activity at VHL/IAP in human MM1.S cells assessed as induction of XIAP degradation at 0.1 to 1 uM incubated for 16 hrs by western blot analysis; format: cell-based; details: dose 0.1-1 µM; outline: as §2
[8] = target: T2, von Hippel-Lindau disease tumor suppressor/Baculoviral IAP repeat-containing protein 2 (Homo sapiens); test: PROTAC activity at VHL/IAP in human MM1.S cells assessed as induction of cIAP1 degradation at 0.1 to 1 uM incubated for 16 hrs by western blot analysis; format: cell-based; details: dose 0.1-1 µM
Outline: (§3)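 MM.1S cells (RPMI-1640, 10% FBS, 1% pen/strep, 1% L-glutamine, 37 °C, 5% CO2) exposed to compound or DMSO for 16 h. Lysed in IP lysis buffer, SDS-PAGE, PVDF transfer, primary antibody overnight at 4 °C, HRP secondary, ECL detection. Bands quantified densitometrically, normalized to loading control and DMSO, reported as remaining protein; at least three independent experiments.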

[9] = target: T5, von Hippel-Lindau disease tumor suppressor/Baculoviral IAP repeat-containing protein 3 (Homo sapiens) (UniProt Q13489+P40337); test: PROTAC activity at VHL/IAP in human MM1.S cells assessed as induction of cIAP2 degradation at 0.1 to 1 uM incubated for 16 hrs by western blot analysis; format: cell-based; details: dose 0.1-1 µM; outline: as §3
T5 sequence (P40337 whole entry, looked up): as the sequence (P40337 whole entry, looked up) above
T5 sequence (Q13489 whole entry, looked up): as the sequence (Q13489 whole entry, looked up) above

[10] = system: RPMI-8226; test: Cytotoxicity against human RPMI-8226 cells assessed as reduction in cell viability measured after 96 hrs in presence of TNF-alpha by CellTiter-Glo luminescent assay; format: functional, cell-based; details: RPMI-8226, 96 h
Outline: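 Cells kept in RPMI-1640 with 10% FBS, 1% penicillin/streptomycin and 1% L-glutamine at 37 °C, 5% CO2. Seeded with compounds and incubated 96 h at 37 °C with TNF-α at 1 ng/mL. Viability read by CellTiter-Glo luminescence and normalized to DMSO-treated control. Mean ± SD of biological triplicates.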

[11] = target: T4, von Hippel-Lindau disease tumor suppressor/IAP (Homo sapiens); test: PROTAC activity at VHL/IAP in human MM1.S cells assessed as induction of VHL30 degradation at 1 uM incubated for 16 hrs by western blot analysis; format: cell-based; outline: as §2
[12] = target: T1, von Hippel-Lindau disease tumor suppressor/E3 ubiquitin-protein ligase XIAP (Homo sapiens); test: PROTAC activity at VHL/IAP in human MM1.S cells assessed as induction of XIAP degradation at 1 uM incubated for 16 hrs by western blot analysis; format: cell-based; outline: as §3
[13] = target: T2, von Hippel-Lindau disease tumor suppressor/Baculoviral IAP repeat-containing protein 2 (Homo sapiens); test: PROTAC activity at VHL/IAP in human MM1.S cells assessed as induction of cIAP1 degradation at 1 uM incubated for 16 hrs by western blot analysis; format: cell-based; outline: as §3
[14] = target: T1, von Hippel-Lindau disease tumor suppressor/E3 ubiquitin-protein ligase XIAP (Homo sapiens); test: PROTAC activity at VHL/IAP in human MM1.S cells assessed as induction of XIAP degradation at 10 nM incubated for 16 hrs by western blot analysis; format: cell-based; outline: as §3
[15] = target: T5, von Hippel-Lindau disease tumor suppressor/Baculoviral IAP repeat-containing protein 3 (Homo sapiens); test: PROTAC activity at VHL/IAP in human MM1.S cells assessed as induction of cIAP2 degradation at 1 uM incubated for 16 hrs by western blot analysis; format: cell-based; outline: as §3
[16] = target: T2, von Hippel-Lindau disease tumor suppressor/Baculoviral IAP repeat-containing protein 2 (Homo sapiens); test: PROTAC activity at VHL/IAP in human MM1.S cells assessed as induction of cIAP1 degradation at 10 nM incubated for 16 hrs by western blot analysis; format: cell-based; outline: as §3
[17] = target: T5, von Hippel-Lindau disease tumor suppressor/Baculoviral IAP repeat-containing protein 3 (Homo sapiens); test: PROTAC activity at VHL/IAP in human MM1.S cells assessed as induction of cIAP2 degradation at 10 nM incubated for 16 hrs by western blot analysis; format: cell-based; outline: as §3
[18] = target: von Hippel-Lindau disease tumor suppressor (Homo sapiens) (UniProt P40337); test: Induction of VHL30 degradation in human MM1.S cells assessed as remaining protein level at 0.1 uM incubated for 16 hrs by western blot analysis; format: cell-based; outline: as §2
Chain of von Hippel-Lindau disease tumor suppressor (Homo sapiens) (P40337 whole entry, looked up): as the sequence (P40337 whole entry, looked up) above

[19] = target: Baculoviral IAP repeat-containing protein 2 (Homo sapiens) (UniProt Q13490); test: Induction of cIAP1 degradation in human MM1.S cells at 1 uM incubated for 16 hrs by western blot analysis; format: cell-based; outline: as §2
[20] = target: Baculoviral IAP repeat-containing protein 3 (Homo sapiens) (UniProt Q13489); test: Induction of cIAP2 degradation in human MM1.S cells assessed as remaining protein level at 0.1 uM incubated for 16 hrs by western blot analysis; format: cell-based
Chain of Baculoviral IAP repeat-containing protein 3 (Homo sapiens) (Q13489 whole entry): as the sequence (Q13489 whole entry, looked up) above
Outline: (§4)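 Lysed, run on SDS-PAGE and transferred to PVDF. Probed with primary antibodies overnight at 4 °C, then HRP secondaries, with ECL detection. Band densitometry normalized to loading control and to DMSO-treated cells. Averages of at least three independent experiments.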

[21] = target: Baculoviral IAP repeat-containing protein 2 (Homo sapiens) (UniProt Q13490); test: Induction of cIAP1 degradation in human MM1.S cells assessed as remaining protein level at 0.1 uM incubated for 16 hrs by western blot analysis; format: cell-based; outline: as §4
[22] = target: Protein cereblon/Baculoviral IAP repeat-containing protein 3 (Homo sapiens) (UniProt Q13489+Q96SW2); test: PROTAC activity at CRBN/IAP in human MM1.S cells assessed as induction of cIAP2 degradation by measuring remaining protein level at 0.1 uM incubated for 16 hrs by western blot analysis; format: cell-based; outline: as §2
Chain of Protein cereblon/Baculoviral IAP repeat-containing protein 3 (Homo sapiens) (Q13489 whole entry, looked up): as above
Chain of Protein cereblon/Baculoviral IAP repeat-containing protein 3 (Homo sapiens) (Q96SW2 whole entry, looked up): as the sequence (Q96SW2 whole entry, looked up) above

[23] = target: Protein cereblon-IAP (Homo sapiens) (UniProt P98170+Q13489+Q13490+Q96SW2); test: PROTAC activity at CRBN/IAP in human MM1.S cells assessed as induction of CRBN degradation by measuring remaining protein level at 0.1 uM incubated for 16 hrs by western blot analysis; format: cell-based; outline: as §2
Chain of Protein cereblon-IAP (Homo sapiens) (P98170 whole entry, looked up): as the sequence (P98170 whole entry, looked up) above
Chain of Protein cereblon-IAP (Homo sapiens) (Q13489 whole entry, looked up): as the sequence (Q13489 whole entry, looked up) above
Chain of Protein cereblon-IAP (Homo sapiens) (Q13490 whole entry, looked up): as the sequence (Q13490 whole entry) above
Chain of Protein cereblon-IAP (Homo sapiens) (Q96SW2 whole entry, looked up): as the sequence (Q96SW2 whole entry, looked up) above

[24] = target: T3, Protein cereblon/E3 ubiquitin-protein ligase XIAP (Homo sapiens); test: PROTAC activity at CRBN/IAP in human MM1.S cells assessed as induction of XIAP degradation by measuring remaining protein level at 0.1 uM incubated for 16 hrs by western blot analysis; format: cell-based; outline: as §2
[25] = target: Protein cereblon/Baculoviral IAP repeat-containing protein 2 (Homo sapiens) (UniProt Q13490+Q96SW2); test: PROTAC activity at CRBN/IAP in human MM1.S cells assessed as induction of cIAP1 degradation by measuring remaining protein level at 0.1 uM incubated for 16 hrs by western blot analysis; format: cell-based; outline: as §2
Chain of Protein cereblon/Baculoviral IAP repeat-containing protein 2 (Homo sapiens) (Q13490 whole entry, looked up): as the sequence (Q13490 whole entry) above
Chain of Protein cereblon/Baculoviral IAP repeat-containing protein 2 (Homo sapiens) (Q96SW2 whole entry, looked up): as the sequence (Q96SW2 whole entry, looked up) above

Structure (SMILES): CN[C@@H](C)C(=O)N[C@H](C(=O)N1CC(Oc2cccc(OCCCCCCOCCCCCCOCC(=O)N[C@H](C(=O)N3C[C@H](O)C[C@H]3C(=O)NCc3ccc(-c4scnc4C)cc3)C(C)(C)C)c2)C[C@H]1C(=O)N[C@@H]1CCCc2ccccc21)C1CCCCC1 (single isomer, unassigned)
Activity [1]: Active | Activity [2]: Active | Activity [3]: Active

Activity [4]: Active
Structure (SMILES): CN[C@@H](C)C(=O)N[C@H](C(=O)N1C[C@@H](Oc2cccc(OCCCCCOCCCCCOCCCCCCNc3cccc4c3C(=O)N(C3CCC(=O)NC3=O)C4=O)c2)C[C@H]1C(=O)N[C@@H]1CCCc2ccccc21)C1CCCCC1 (some centres not stated)

Structure (SMILES): CN[C@@H](C)C(=O)N[C@H](C(=O)N1C[C@@H](Oc2cccc(OCCOCCOCC(=O)N[C@H](C(=O)N3C[C@H](O)C[C@H]3C(=O)NCc3ccc(-c4scnc4C)cc3)C(C)(C)C)c2)C[C@H]1C(=O)N[C@@H]1CCCc2ccccc21)C1CCCCC1
Activity [1]: Active | Activity [2]: Active | Activity [3]: Active

Activity [4]: Active
Structure (SMILES): CN[C@@H](C)C(=O)N[C@H](C(=O)N1C[C@@H](Oc2cccc(OCCCCOCCCCNc3cccc4c3C(=O)N(C3CCC(=O)NC3=O)C4=O)c2)C[C@H]1C(=O)N[C@@H]1CCCc2ccccc21)C1CCCCC1 (some centres not stated)

Activity [5]: inactive
Structure (SMILES): CN[C@@H](C)C(=O)N[C@H](C(=O)N1C[C@@H](Oc2cccc(OCCOCCCCCCOCCCCCCNc3cccc4c3C(=O)N(C3CCC(=O)N(C)C3=O)C4=O)c2)C[C@H]1C(=O)N[C@@H]1CCCc2ccccc21)C1CCCCC1 (some centres not stated)

Activity [6]: 38% | Activity [7]: Active | Activity [8]: Active | Activity [9]: Active
Structure (SMILES): CN[C@@H](C)C(=O)N[C@H](C(=O)N1C[C@@H](Oc2cccc(OCCCCC(=O)N[C@H](C(=O)N3C[C@H](O)C[C@H]3C(=O)NCc3ccc(-c4scnc4C)cc3)C(C)(C)C)c2)C[C@H]1C(=O)N[C@@H]1CCCc2ccccc21)C1CCCCC1

Structure (SMILES): CN[C@@H](C)C(=O)N[C@H](C(=O)N1C[C@@H](Oc2cccc(OCCCCC(=O)N[C@H](C(=O)N3C[C@@H](O)C[C@H]3C(=O)NCc3ccc(-c4scnc4C)cc3)C(C)(C)C)c2)C[C@H]1C(=O)N[C@@H]1CCCc2ccccc21)C1CCCCC1
IC50 [10]: > 5 µM

Activity [11]: Active
Structure (SMILES): CN[C@@H](C)C(=O)N[C@H](C(=O)N1C[C@@H](Oc2cccc(OCCCCOCCCC(=O)N[C@H](C(=O)N3C[C@H](O)C[C@H]3C(=O)NCc3ccc(-c4scnc4C)cc3)C(C)(C)C)c2)C[C@H]1C(=O)N[C@@H]1CCCc2ccccc21)C1CCCCC1

Activity [12]: Active | Activity [13]: Active | Activity [14]: inactive | Activity [15]: Active | Activity [16]: inactive | Activity [17]: inactive
Structure (SMILES): CN[C@@H](C)C(=O)N[C@H](C(=O)N1C[C@@H](Oc2cccc(OCCCCCCOCCCCCCOCCCCCCOc3cc(-c4scnc4C)ccc3CNC(=O)[C@@H]3C[C@@H](O)CN3C(=O)[C@H](C(C)C)N3Cc4ccccc4C3=O)c2)C[C@H]1C(=O)N[C@@H]1CCCc2ccccc21)C1CCCCC1

Activity [18]: 72% | Activity [19]: Active | Activity [20]: 47% | Activity [21]: 7%
Structure (SMILES): CN[C@@H](C)C(=O)N[C@H](C(=O)N1C[C@@H](Oc2ccccc2)C[C@H]1C(=O)N[C@@H]1CCCc2ccccc21)C1CCCCC1

Activity [22]: 14% | Activity [23]: 90% | Activity [24]: 4% | Activity [25]: 5%
Structure (SMILES): CN[C@@H](C)C(=O)N[C@H](C(=O)N1C[C@@H](Oc2cccc(OCCCCCCCCNc3cccc4c3C(=O)N(C3CCC(=O)NC3=O)C4=O)c2)C[C@H]1C(=O)N[C@@H]1CCCc2ccccc21)C1CCCCC1 (some centres not stated)

Structure (SMILES): CN[C@@H](C)C(=O)N[C@H](C(=O)N1C[C@@H](Oc2cccc(OCCCCCCCC(=O)N[C@H](C(=O)N3C[C@H](O)C[C@H]3C(=O)NCc3ccc(-c4scnc4C)cc3)C(C)(C)C)c2)C[C@H]1C(=O)N[C@@H]1CCCc2ccccc21)C1CCCCC1
Activity [1]: Active | Activity [2]: Active | Activity [3]: Active
